LANA-H2A inh = blocks KSHV LANA binding to histone H2A/H2B. cell-free LANA-H2A/H2B peptide, fluorescence polarization. inhibition, % (concentration not given with the values). actives 0.6% (n = 320,000); in the data active means inhibition mostly above about 10%, no sharp cut-off; inactive means mostly below about 6.7%
Target sequence (Q9QR71 whole entry, looked up): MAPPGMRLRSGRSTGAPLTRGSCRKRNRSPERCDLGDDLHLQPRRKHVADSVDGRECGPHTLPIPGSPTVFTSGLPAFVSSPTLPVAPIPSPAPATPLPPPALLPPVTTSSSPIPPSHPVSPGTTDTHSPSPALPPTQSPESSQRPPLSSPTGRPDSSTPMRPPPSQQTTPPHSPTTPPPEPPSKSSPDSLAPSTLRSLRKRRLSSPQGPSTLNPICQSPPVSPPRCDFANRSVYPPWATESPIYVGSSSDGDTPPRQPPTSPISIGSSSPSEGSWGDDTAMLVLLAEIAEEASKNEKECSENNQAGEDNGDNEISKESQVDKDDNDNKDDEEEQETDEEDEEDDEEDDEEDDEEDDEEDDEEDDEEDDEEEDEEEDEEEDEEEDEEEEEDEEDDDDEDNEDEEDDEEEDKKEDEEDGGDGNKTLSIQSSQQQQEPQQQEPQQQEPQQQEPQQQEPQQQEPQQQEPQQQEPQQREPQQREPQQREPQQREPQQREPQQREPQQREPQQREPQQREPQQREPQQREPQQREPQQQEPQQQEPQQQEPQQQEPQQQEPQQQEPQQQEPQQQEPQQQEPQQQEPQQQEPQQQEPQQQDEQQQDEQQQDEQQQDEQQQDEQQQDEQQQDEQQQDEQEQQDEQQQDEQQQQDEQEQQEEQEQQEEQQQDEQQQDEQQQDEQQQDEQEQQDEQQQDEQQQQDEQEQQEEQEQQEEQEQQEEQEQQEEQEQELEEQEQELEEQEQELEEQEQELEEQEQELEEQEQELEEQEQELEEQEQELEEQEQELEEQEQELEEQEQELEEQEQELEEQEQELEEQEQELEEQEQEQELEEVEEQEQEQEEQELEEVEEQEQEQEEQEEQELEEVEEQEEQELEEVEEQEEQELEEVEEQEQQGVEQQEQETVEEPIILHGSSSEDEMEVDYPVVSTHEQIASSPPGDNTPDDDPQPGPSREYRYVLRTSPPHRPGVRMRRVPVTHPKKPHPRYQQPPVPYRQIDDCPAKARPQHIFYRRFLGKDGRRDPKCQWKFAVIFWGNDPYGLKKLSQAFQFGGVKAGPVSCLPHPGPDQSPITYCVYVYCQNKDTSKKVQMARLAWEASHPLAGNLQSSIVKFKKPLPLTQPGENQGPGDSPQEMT
GSK3B inh = inhibitors of human GSK3beta kinase. actives 0.038% (n = 300,000). activity score (negative = inhibition), % at 10 µM. GST-GSK3beta kinase, ADP-Glo luminescence, 60 min; stronger effect = lower value. AID 2097;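 active means more than half of replicate wells score below -50%, meaning over 50% inhibition versus plate controls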
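Assay system: GST-fused GSK3beta enzyme, cell-free / Medium: Tris pH 7.5 buffer with MgCl2, DTT, BSA, heparin / Also added: peptide substrate plus 25 µM ATP (final) / Compound: 10 µM single point / Timing: kinase reaction with compound 60 min at room temperature / Detection: ADP-Glo luminescence / Benchmarks: DMSO neutral wells and GW8510 at 20 µM as positive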
H9c2 TAG inh = triacylglycerol accumulation inhibition. inhibition, % at 12.5 µM. actives 0.66% (n = 230,000). H9c2 cells, Nile Red lipid (TAG) fluorescence; cells loaded with 200 µM oleic acid;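 active means pattern-corrected inhibition of lipid staining of at least 50% with the nuclear-stain viability signal not falling by more than 50%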
Hep lipid drop = hepatic lipid droplet formation modulation; inhibition, % at 6.5 µM; AID 1656; AML12 mouse hepatocytes, oleate lipid droplets, BODIPY imaging; actives 0.4% (n = 240,000);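 active means lipid droplet intensity inhibited by at least 50%, with more than 500 cells counted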
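material = mouse AML12 hepatocyte cell line, fixed after treatment | also added = 100 µM oleic acid challenge | doses = compound at 6.5 µM only | schedule = overnight exposure | technique = Image-based BODIPY and DAPI two-channel analysis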
STK33 kinase inh = human STK33 kinase inhibition; purified STK33, MBP phosphorylation, ADP-Glo luminescence; inhibition, % at 10 µM; actives 0.073% (n = 320,000); AID 2661;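 active means inhibition at or above 25%, using the most active replicate where run in duplicate; inactive means inhibition below 25%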
GSK3A inh = human GSK-3 alpha kinase inhibition. P49840. actives 0.1% (n = 320,000). inhibition, % at 10 µM. ADP-Glo luminescence, 60 min;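 active means more than half of replicates show inhibition above 20%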;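 further: GST-tagged GSK-3 alpha with peptide substrate and 25 µM ATP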
Hep lipid conf = confirmation of inhibitors of hepatic lipid droplet formation; shares compounds with Hep lipid drop; AML12 mouse hepatocytes, BODIPY lipid droplet imaging; droplets induced with 100 µM oleic acid; inhibition, % at 5.2 µM; actives 65% (n = 870);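 active means inhibition of lipid droplet metric at least 50%, with more than 300 cells in each of four replicates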
AML12 cytotox = counter-screen for cytotoxicity in AML12 mouse hepatocytes; shares compounds with Hep lipid drop; actives 3% (n = 870); z-score at 5 µM; AID 463200; DAPI nuclear morphology cytotoxicity imaging; stronger effect = higher value; cells fed 100 µM oleate overnight; in the data active means z-score above about 6.3;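 further: compound exposure lasted overnight at 37 °C before fixation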
AML12 tox conf = AML12 hepatocyte cytotoxicity, confirmed; AML12 mouse hepatocyte viability, ATP luminescence; cells loaded with 100 µM oleic acid; shares compounds with Hep lipid drop; AID 463219; cytotoxicity, % at 50 µM; 530 tested, under 10 active;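 active means cytotoxicity above 50% in each of four replicates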;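 further: compound exposure lasted overnight at 37 °C before the ATP read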
Numbers stand for hits; . = inactive; / = no result shown. The list is not random: actives were taken first. Their share in the collection is about 1.3%.

SMILES	LANA-H2A inh	GSK3B inh	H9c2 TAG inh	Hep lipid drop	STK33 kinase inh	GSK3A inh	Hep lipid conf	AML12 cytotox	AML12 tox conf
CC(C)(C)c1ccc(OCCC(=O)Nc2cccc(S(=O)(=O)N3CCOCC3)c2)cc1	.	.	.	.	.	.	/	/	/
FC(F)c1nc2ccccc2[nH]1	.	.	.	.	.	.	/	/	/
CCOc1ccccc1NC(=O)N1CCCC1C(=O)NCc1cccs1 (centres undefined)	.	.	/	74	.	.	94	.	.
Cc1ccc(C(=O)N2CCCC(CCC(=O)N3CCN(c4ccccn4)CC3)C2)cc1C (centres undefined)	.	/	/	.	.	.	/	/	/
CCOC(=O)C1CCCCN1C(=O)CCc1nnc(-c2ccc3c(c2)OCO3)o1 (centres undefined)	.	.	.	.	.	.	/	/	/
Cc1ccccc1OCCNC(=O)c1ccc2ccccc2n1	.	.	/	.	.	.	/	/	/
CCn1cc(C(=O)NCCCN(CC(C)C)CC(C)C)c(=O)c2cc(S(=O)(=O)N(C)C3CCCCC3)ccc21	.	.	/	69	.	.	.	.	/
COC(=O)Cn1c(O)c(N=NC(=O)CNC(=O)COc2cccc(C)c2)c2ccccc21	.	.	/	68.4	.	.	.	.	/
CCOc1ccc(NC(=O)CN(C)C(=O)c2ccc(C)c(S(=O)(=O)N3CCCCC3)c2)cc1OCC	.	.	.	63	.	/	63	.	.
O=C(c1cc(-c2ccc(Cl)cc2)on1)N1CCCC1	.	.	/	.	.	.	/	/	/
O=C(CNCCC1=CCCCC1)Nc1ccccc1N1CCCCC1	.	.	/	103	.	.	.	.	/
Cc1ccc(NC(=O)CCC(=O)c2cccs2)cc1	.	.	.	.	.	.	/	/	/
COc1cc(OC)c2ccc(=O)oc2c1C(CCN1CCCC(C)C1)c1ccc2c(c1)OCO2 (centres undefined)	.	.	.	.	.	.	/	/	/
COc1ccc(C2C(C)C3(O)CC(C#N)(C(=O)N3)C2(C#N)C#N)cc1 (centres undefined)	.	.	.	.	.	.	/	/	/
CCCCCCNC(=O)c1cn(CC)c2cc(N3CCN(C)CC3)c(F)cc2c1=O	.	.	/	52.6	.	.	.	.	/
O=C(Nc1ccc(Cl)cc1C(=O)NCc1cccnc1)c1ccc(Cl)cc1Cl	.	.	/	65.9	.	.	87.8	.	/
CCOC(=O)c1c(NC(=O)Cc2ccccc2)sc2c1CCN(C)C2	.	.	.	.	.	.	/	/	/
O=C1CC2(CCN(C(=O)c3cccc(Cl)c3)CC2)Oc2ccccc21	.	.	.	/	.	.	/	/	/
COc1ccc(NC(=O)CSc2nc(N3CCCCC3)nc(N3CCCCC3)n2)cc1	.	.	/	/	.	.	/	/	/
CCOc1cc2c(cc1OCC)C(c1ccc(OC)cc1)N(c1ccccc1)C(=O)C2 (centres undefined)	/	.	/	51	/	/	60	.	.
CCc1cc(=O)oc2cc(OCC(=O)NCCCN3CCCC3=O)ccc12	.	.	/	.	.	.	/	/	/
O=c1[nH]c2ccccc2n1CCC1CCCCC1	.	.	/	.	.	.	/	/	/
CN(C)CCCN(C(=O)c1ccc2ccccc2c1)c1nc2cc3c(cc2s1)OCO3	.	.	.	54.8	.	.	.	.	/
COc1ncccc1C(=O)NC1CCCc2c1cnn2-c1ccc(C)c(C)c1 (centres undefined)	.	.	/	58	.	.	92	.	.
COc1cc(NC(=O)c2cccs2)c(OC)cc1NC(=O)CCC(=O)Nc1ccc(C)cc1	.	.	/	67.7	.	.	107.9	.	.
SMILES	LANA-H2A inh	GSK3B inh	H9c2 TAG inh	Hep lipid drop	STK33 kinase inh	GSK3A inh	Hep lipid conf	AML12 cytotox	AML12 tox conf
COc1ccc(COc2cc(-c3cccc(OC)c3)nc3ccc(NC(=O)C(C)C)cc23)cc1	.	.	.	.	.	.	/	/	/
CCN(CC(=O)Nc1ccccc1C(F)(F)F)C(=O)c1cc(-c2cccs2)nn1-c1ccccc1	.	.	.	65	.	.	103	.	.
O=[N+]([O-])c1ccccc1N/N=C\c1ccccc1F	.	.	.	.	.	.	/	/	/
CCOc1ccc(NS(=O)(=O)c2ccc(C(=O)N(CC)CC(=O)NCc3cccs3)cc2)cc1	.	.	.	77.8	.	.	98.1	.	.
O=C(N/N=C/c1cc([N+](=O)[O-])ccc1O)c1ccncc1	.	.	.	.	.	.	/	/	/
CCOC(=O)c1ccc(Cn2c(-c3ccccc3)nnc2-c2ccccc2)o1	.	.	.	.	.	.	/	/	/
CCN(CC)CCCNC(=O)c1cn(CC)c2ccc(S(=O)(=O)N(C)C3CCCCC3)cc2c1=O	.	.	/	.	.	.	/	/	/
CC(C)c1ccccc1-n1c(SCC(=O)c2ccc3c(c2)NC(=O)CO3)nc2ccccc2c1=O	.	/	.	54	.	/	.	.	.
CCOc1ccc(CN(C)C(=O)CNC(=O)c2ccc3ccccc3c2)cc1OC	.	.	/	88	.	.	107	.	.
CCn1c(O)c(N=NC(=O)CNc2cccc(C)c2)c2ccccc21	.	.	.	.	.	.	/	/	/
COc1ccc(C(=O)OCC(=O)NC(C)CCc2ccccc2)cc1OC (centres undefined)	.	.	/	62.5	.	.	72.0	.	.
Cc1nnc(SCc2cc([N+](=O)[O-])cc3c2OCOC3)n(N)c1=O	.	.	.	.	.	.	/	/	/
CCOc1ncccc1C(=O)OC(C)C(=O)Nc1ccc(CC)cc1 (centres undefined)	.	.	.	53	.	.	97	.	.
CCOc1ccc(NS(=O)(=O)c2ccc(C(=O)N3CCCCC3)cc2)cc1	.	.	.	57	.	.	87	.	.
CCNc1nc(N)c(C(=O)c2ccc(Cl)s2)s1	.	-90	.	52	.	98	.	.	/
O=C(Nc1ccncc1)Nc1ccc(F)cc1F	.	.	/	.	.	.	/	/	/
CCc1ccc(-c2cc(C)no2)cc1S(=O)(=O)NCCc1ccccc1	.	.	/	.	.	.	/	/	/
Cc1nn(C)cc1/C=C/C(=O)c1ccccc1	.	.	/	.	.	.	/	/	/
COc1cc(C=C(C(C)=O)C(C)=O)ccc1O	.	.	.	.	.	.	/	/	/
Cc1ccc(C(=O)Nc2ccccc2C(=O)NCc2cccnc2)cc1	.	.	.	50.8	.	.	96.1	.	.
